Source: ChEMBL document CHEMBL1158358, “Synthesis, antimicrobial and cytotoxic activities of some 5-arylidene-4-thioxo-thiazolidine-2-ones” (Eur J Med Chem, 2009)
In brackets after ≈: the same amount, converted by molar mass.

Legend:
Type in all cases: functional
Staphylococcus aureus [1] = assay: Antimicrobial activity against Staphylococcus aureus UFPEDA 01 after 20 hrs by twofold serial dilution technique; settings: UFPEDA 01, 20 h
How it was run: (§1)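 Twofold serial dilution MIC in agar plates against Gram-positive strains and multidrug-resistant clinical isolates. Inoculum applied was 10⁵ CFU/plate. Plates with culture medium plus DMSO served as negative control. MIC was read after incubation at 35 °C for 20 h.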

Bacillus subtilis [2] = assay: Antimicrobial activity against Bacillus subtilis UFPEDA 16 after 20 hrs by twofold serial dilution technique; settings: UFPEDA 16, 20 h
How it was run: (§2)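 MIC was determined by twofold serial dilution. Bacteria were tested in plates at 10⁵ CFU/plate and read after 20 h. C. albicans was tested in tubes at 10³ CFU/tube and read after 48 h. All incubations were at 35 °C. Medium plus DMSO served as the negative control.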

Micrococcus luteus [3] = assay: Antimicrobial activity against Micrococcus luteus UFPEDA 06 after 20 hrs by twofold serial dilution technique; settings: UFPEDA 06, 20 h; how it was run: as §2
Enterococcus faecalis [4] = assay: Antimicrobial activity against Enterococcus faecalis UFPEDA 138 after 20 hrs by twofold serial dilution technique; settings: UFPEDA 138, 20 h; how it was run: as §2
[5] = tested on: Mycolicibacterium smegmatis; assay: Antimicrobial activity against Mycobacterium smegmatis UFPEDA 71 after 20 hrs by twofold serial dilution technique; settings: UFPEDA 71, 20 h; how it was run: as §2
Candida albicans [6] = assay: Antimicrobial activity against Candida albicans UFPEDA 1007 after 48 hrs by twofold serial dilution technique; settings: UFPEDA 1007, 48 h; how it was run: as §2
Staphylococcus aureus [7] = assay: Antimicrobial activity against multidrug-resistant Staphylococcus aureus H.C. 20981 isolate after 20 hrs by twofold serial dilution technique; settings: H.C. 20981, 20 h; how it was run: as §1
Staphylococcus aureus [8] = assay: Antimicrobial activity against multidrug-resistant Staphylococcus aureus H.C. 21141 isolate after 20 hrs by twofold serial dilution technique; settings: H.C. 21141, 20 h; how it was run: as §1
Staphylococcus aureus [9] = assay: Antimicrobial activity against multidrug-resistant Staphylococcus aureus H.C. 21036 isolate after 20 hrs by twofold serial dilution technique; settings: H.C. 21036, 20 h; how it was run: as §1
Staphylococcus aureus [10] = assay: Antimicrobial activity against multidrug-resistant Staphylococcus aureus H.C. 20489 isolate after 20 hrs by twofold serial dilution technique; settings: H.C. 20489, 20 h; how it was run: as §1
Staphylococcus aureus [11] = assay: Antimicrobial activity against multidrug-resistant Staphylococcus aureus H.C. 20794 isolate after 20 hrs by twofold serial dilution technique; settings: H.C. 20794, 20 h; how it was run: as §1
Staphylococcus aureus [12] = assay: Antimicrobial activity against multidrug-resistant Staphylococcus aureus H.C. 20905 isolate after 20 hrs by twofold serial dilution technique; settings: H.C. 20905, 20 h; how it was run: as §1
Enterococcus faecalis [13] = assay: Antimicrobial activity against multidrug-resistant Enterococcus faecalis H.C. 21752 isolate after 20 hrs by twofold serial dilution technique; settings: H.C. 21752, 20 h; how it was run: as §1
Enterococcus faecalis [14] = assay: Antimicrobial activity against multidrug-resistant Enterococcus faecalis H.C. 21944 isolate after 20 hrs by twofold serial dilution technique; settings: H.C. 21944, 20 h; how it was run: as §1
Enterococcus faecalis [15] = assay: Antimicrobial activity against multidrug-resistant Enterococcus faecalis H.C. 24708 isolate after 20 hrs by twofold serial dilution technique; settings: H.C. 24708, 20 h; how it was run: as §1
Enterococcus faecalis [16] = assay: Antimicrobial activity against multidrug-resistant Enterococcus faecalis H.C. 24962 isolate after 20 hrs by twofold serial dilution technique; settings: H.C. 24962, 20 h; how it was run: as §1
Staphylococcus [17] = assay: Antimicrobial activity against coagulase-negative Staphylococcus H.A.M. 278 isolate after 20 hrs by twofold serial dilution technique; settings: H.A.M. 278, 20 h; how it was run: as §2
Staphylococcus [18] = assay: Antimicrobial activity against coagulase-negative Staphylococcus H.A.M. 338 isolate after 20 hrs by twofold serial dilution technique; settings: H.A.M. 338, 20 h; how it was run: as §2
NCI-H292 [19] = assay: Cytotoxicity against human NCI-H292 cells at 10 ug/mL after 72 hrs by MTT assay; settings: NCI-H292, 72 h, read-out: GI
How it was run: (§3)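 MTT antiproliferative assay. Cells were diluted to 10⁵ cells/mL in 96-well plates and preincubated for 24 h at 37 °C in humid 5% CO₂. Compounds or vincristine (reference) were then added. Formazan was dissolved and OD read at 540 nm, compared with medium-only control cells. Run in triplicate.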

NCI-H292 [20] = assay: Cytotoxicity against human NCI-H292 cells at 5 ug/mL after 72 hrs by MTT assay; settings: NCI-H292, 72 h, read-out: GI; how it was run: as §3
NCI-H292 [21] = assay: Cytotoxicity against human NCI-H292 cells at 2.5 ug/mL after 72 hrs by MTT assay; settings: NCI-H292, 72 h, read-out: GI; how it was run: as §3
NCI-H292 [22] = assay: Cytotoxicity against human NCI-H292 cells at 1.25 ug/mL after 72 hrs by MTT assay; settings: NCI-H292, 72 h, read-out: GI; how it was run: as §3
HEp-2 [23] = assay: Cytotoxicity against human Hep2 cells at 10 ug/mL after 72 hrs by MTT assay; settings: HEp-2, 72 h, read-out: GI; how it was run: as §3
HEp-2 [24] = assay: Cytotoxicity against human Hep2 cells at 5 ug/mL after 72 hrs by MTT assay; settings: HEp-2, 72 h, read-out: GI; how it was run: as §3
HEp-2 [25] = assay: Cytotoxicity against human Hep2 cells at 2.5 ug/mL after 72 hrs by MTT assay; settings: HEp-2, 72 h, read-out: GI; how it was run: as §3
HEp-2 [26] = assay: Cytotoxicity against human Hep2 cells at 1.25 ug/mL after 72 hrs by MTT assay; settings: HEp-2, 72 h, read-out: GI; how it was run: as §3
Serratia marcescens = assay: Antimicrobial activity against Serratia marcescens UFPEDA 398 at 300 ug/disk after 24 hrs by disk diffusion method; settings: UFPEDA 398, 24 h, read-out: IZ
How it was run: (§4)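 Preliminary screen by disk diffusion. Paper disks (6 mm) holding 300 µg of compound were placed on agar plates inoculated with a standardized microbial suspension. DMSO-only disks served as negative controls. A mean inhibition zone below 7 mm was scored as no sensitivity. Values are means, n = 3.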

Escherichia coli = assay: Antimicrobial activity against Escherichia coli UFPEDA 224 at 300 ug/disk after 24 hrs by disk diffusion method; settings: UFPEDA 224, 24 h, read-out: IZ; how it was run: as §4
Staphylococcus aureus [27] = assay: Antimicrobial activity against Staphylococcus aureus UFPEDA 01 at 300 ug/disk after 24 hrs by disk diffusion method; settings: UFPEDA 01, 24 h, read-out: IZ; how it was run: as §4
Bacillus subtilis [28] = assay: Antimicrobial activity against Bacillus subtilis UFPEDA 16 at 300 ug/disk after 24 hrs by disk diffusion method; settings: UFPEDA 16, 24 h, read-out: IZ; how it was run: as §4
Micrococcus luteus [29] = assay: Antimicrobial activity against Micrococcus luteus UFPEDA 06 at 300 ug/disk after 24 hrs by disk diffusion method; settings: UFPEDA 06, 24 h, read-out: IZ; how it was run: as §4
Enterococcus faecalis [30] = assay: Antimicrobial activity against Enterococcus faecalis UFPEDA 138 at 300 ug/disk after 24 hrs by disk diffusion method; settings: UFPEDA 138, 24 h, read-out: IZ; how it was run: as §4
Pseudomonas aeruginosa = assay: Antimicrobial activity against Pseudomonas aeruginosa UFPEDA 39 at 300 ug/disk after 24 hrs by disk diffusion method; settings: UFPEDA 39, 24 h, read-out: IZ; how it was run: as §4
[31] = tested on: Mycolicibacterium smegmatis; assay: Antimicrobial activity against Mycobacterium smegmatis UFPEDA 71 at 300 ug/disk after 24 hrs by disk diffusion method; settings: UFPEDA 71, 24 h, read-out: IZ; how it was run: as §4
Candida albicans [32] = assay: Antimicrobial activity against Candida albicans UFPEDA 1007 at 300 ug/disk after 48 hrs by disk diffusion method; settings: UFPEDA 1007, 48 h, read-out: IZ; how it was run: as §4

SMILES	MIC (Staphylococcus aureus [1]) [µg/mL]	MIC (Bacillus subtilis [2]) [µg/mL]	MIC (Micrococcus luteus [3]) [µg/mL]	MIC (Enterococcus faecalis [4]) [µg/mL]	MIC [5] [µg/mL]	MIC (Candida albicans [6]) [µg/mL]	MIC (Staphylococcus aureus [7]) [µg/mL]	MIC (Staphylococcus aureus [8]) [µg/mL]	MIC (Staphylococcus aureus [9]) [µg/mL]	MIC (Staphylococcus aureus [10]) [µg/mL]	MIC (Staphylococcus aureus [11]) [µg/mL]	MIC (Staphylococcus aureus [12]) [µg/mL]	MIC (Enterococcus faecalis [13]) [µg/mL]	MIC (Enterococcus faecalis [14]) [µg/mL]	MIC (Enterococcus faecalis [15]) [µg/mL]	MIC (Enterococcus faecalis [16]) [µg/mL]	MIC (Staphylococcus [17]) [µg/mL]	MIC (Staphylococcus [18]) [µg/mL]	inhibition of growth at 10 µg/mL (NCI-H292 [19]) [%]	inhibition of growth at 5 µg/mL (NCI-H292 [20]) [%]	also measured
O=C1NC(=S)/C(=C/c2ccccc2Cl)S1	4 (≈ 15.6 µM)	16 (≈ 62.6 µM)	16 (≈ 62.6 µM)	16 (≈ 62.6 µM)	16 (≈ 62.6 µM)	32 (≈ 125 µM)	4 (≈ 15.6 µM)	8 (≈ 31.3 µM)	2 (≈ 7.82 µM)	2 (≈ 7.82 µM)	2 (≈ 7.82 µM)	2 (≈ 7.82 µM)	16 (≈ 62.6 µM)	32 (≈ 125 µM)	16 (≈ 62.6 µM)	32 (≈ 125 µM)	32 (≈ 125 µM)	8 (≈ 31.3 µM)	45	34.2	inhibition of growth at 2.5 µg/mL (NCI-H292 [21]): 19.9%; inhibition of growth at 1.25 µg/mL (NCI-H292 [22]): 10.6%; inhibition of growth at 10 µg/mL (HEp-2 [23]): 21.1%; inhibition of growth at 5 µg/mL (HEp-2 [24]): 5.97%; inhibition of growth at 2.5 µg/mL (HEp-2 [25]): -11.5%; inhibition of growth at 1.25 µg/mL (HEp-2 [26]): -11.3%; zone of inhibition at 300 µg/disc (Serratia marcescens): < 7 mm; zone of inhibition at 300 µg/disc (Escherichia coli): < 7 mm; zone of inhibition at 300 µg/disc (Staphylococcus aureus [27]): 25 mm; zone of inhibition at 300 µg/disc (Bacillus subtilis [28]): 17 mm; zone of inhibition at 300 µg/disc (Micrococcus luteus [29]): 18 mm; zone of inhibition at 300 µg/disc (Enterococcus faecalis [30]): 16 mm; zone of inhibition at 300 µg/disc (Pseudomonas aeruginosa): < 7 mm; zone of inhibition at 300 µg/disc [31]: 20 mm; zone of inhibition at 300 µg/disc (Candida albicans [32]): 12 mm
O=C1NC(=S)/C(=C/c2ccc(Cl)cc2Cl)S1	2 (≈ 6.89 µM)	2 (≈ 6.89 µM)	8 (≈ 27.6 µM)	16 (≈ 55.1 µM)	4 (≈ 13.8 µM)	32 (≈ 110 µM)	2 (≈ 6.89 µM)	4 (≈ 13.8 µM)	8 (≈ 27.6 µM)	2 (≈ 6.89 µM)	2 (≈ 6.89 µM)	2 (≈ 6.89 µM)	4 (≈ 13.8 µM)	4 (≈ 13.8 µM)	8 (≈ 27.6 µM)	8 (≈ 27.6 µM)	4 (≈ 13.8 µM)	2 (≈ 6.89 µM)	38.4	29.3	inhibition of growth at 2.5 µg/mL (NCI-H292 [21]): 14.7%; inhibition of growth at 1.25 µg/mL (NCI-H292 [22]): 12.1%; inhibition of growth at 10 µg/mL (HEp-2 [23]): 24.8%; inhibition of growth at 5 µg/mL (HEp-2 [24]): 20%; inhibition of growth at 2.5 µg/mL (HEp-2 [25]): 15.3%; inhibition of growth at 1.25 µg/mL (HEp-2 [26]): 6.83%; zone of inhibition at 300 µg/disc (Serratia marcescens): < 7 mm; zone of inhibition at 300 µg/disc (Escherichia coli): < 7 mm; zone of inhibition at 300 µg/disc (Staphylococcus aureus [27]): 23 mm; zone of inhibition at 300 µg/disc (Bacillus subtilis [28]): 24 mm; zone of inhibition at 300 µg/disc (Micrococcus luteus [29]): 24 mm; zone of inhibition at 300 µg/disc (Enterococcus faecalis [30]): 18 mm; zone of inhibition at 300 µg/disc (Pseudomonas aeruginosa): < 7 mm; zone of inhibition at 300 µg/disc [31]: 19 mm; zone of inhibition at 300 µg/disc (Candida albicans [32]): 15 mm
